Among the data in ChEMBL document CHEMBL2202976, “Structure requirements for anaerobe processing of azo compounds: implications for prodrug design” (Bioorg Med Chem Lett, 2012) are Drug metabolism and metabolised values, retold here.

SMILES strings stand for the structures.

Holding throughout (type): ADME
The nature of data set [1]: Prodrug conversion assessed as Clostridium perfringens azoreductase-mediated prednisolone formation by HPLC analysis.
Data set [2] can be described thus: Prodrug conversion assessed as Clostridium perfringens azoreductase-mediated disproportionation to parent amine by HPLC analysis.
The nature of data set [3]: Drug metabolism assessed as Clostridium perfringens azoreductase-mediated reduction within 4 hrs by HPLC analysis.
Data set [4] is described as follows: Drug metabolism assessed as Clostridium perfringens azoreductase-mediated reoxidation of hydrazine intermediate to parent azo compound by LCMS analysis. In short, it runs like this: (§1)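 Azo substrate incubated in Clostridium perfringens culture. Samples taken at 0 h and 6 h and analysed by LCMS, resolving parent azo isomer peaks from the hydrazine intermediate peak.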

Data set [5] is described as follows: Drug metabolism assessed as Clostridium perfringens azoreductase-mediated hydrazine intermediate formation by LCMS analysis. The essentials: as §1
Data set [6] in a line: Drug metabolism assessed as Clostridium perfringens azoreductase-mediated reoxidation of hydrazine intermediate to parent azo compound at 6 hrs by LCMS analysis. In short, it runs like this: as §1
The nature of data set [7]: Drug metabolism assessed as Clostridium perfringens-mediated hydrazine intermediate formation at 6 hrs by LCMS analysis. In short, it runs like this:
as §1

For the next data set, the system named is azoreductase. As to the kind of experiment: Drug metabolism assessed as Clostridium perfringens azoreductase-mediated reduction at 6 hrs by HPLC analysis. The settings on record: read-out: Drug metabolism. In short, it runs like this: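 Azo substrates incubated with Clostridium perfringens culture and sampled over time to 6 h. Parent loss and product formation followed by reverse-phase HPLC with PDA UV detection, with the azo chromophore absorbing at 300–400 nm.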

A short description of data set [8]: Drug metabolism assessed as Clostridium perfringens azoreductase-mediated dihydroquinolone derivative formation by HPLC analysis.

As to `O=C(O)CCc1ccccc1/N=N/c1ccc(C(=O)NCC(=O)O)cc1`, in data set [1], the Drug metabolism entry is reported as “Not Active”.
Take `O=[N+]([O-])c1ccc(/N=N/c2ccc(O)cc2)cc1`: the Drug metabolism entry in data set [2] and in [3] was “Active” in each case.
For the compound `O=C(O)c1ccc(/N=N/c2ccc(O)cc2)cc1`, the Drug metabolism result in data set [2] and in data set [3] was “Active” in each case.
`N#Cc1ccc(/N=N/c2ccc(O)cc2)cc1`: the Drug metabolism entry in [2] and in data set [3] was “Active” each time.
On to `O=C(O)c1cccc(/N=N/c2ccccc2)c1`, for which the Drug metabolism entry in [4] and in data set [5] was “Active” in each case.
Turning to `Brc1ccc(/N=N/c2ccccc2)cc1`, the Drug metabolism entry in data set [4] and in [5] was “Active” throughout.
As to `N#Cc1ccc(/N=N/c2ccccc2)cc1`, the Drug metabolism result in [4] and in [5] was “Active” in each case.
As for `FC(F)(F)c1ccc(/N=N/c2ccccc2)cc1`, the Drug metabolism result in data set [4] is listed as “Not Active”; in [2] it was “Active”; in data set [5] it was “Active”.
Regarding `C[C@]12C=CC(=O)C=C1CC[C@@H]1[C@@H]2[C@@H](O)C[C@@]2(C)[C@H]1CC[C@]2(O)C(=O)COC(=O)CCc1ccccc1/N=N/c1ccc(C(=O)O)cc1`, the Drug metabolism entry in data set [6] was “Active”; in data set [7], “Active”; in [8], “Not Active”; in data set [1], “Not Active”. Besides, in the data set on azoreductase, the metabolised at 6 h was found to be 55%.
For the compound `O=C(O)CCc1ccccc1/N=N/c1ccc(C(=O)O)cc1`, in data set [1], the Drug metabolism entry was “Not Active”.
Regarding `O=C(O)c1ccc(/N=N/c2ccccc2)cc1`, the Drug metabolism entry in [4] and in data set [5] was “Active” throughout.
On to `Oc1ccc(/N=N/c2ccc(Br)cc2)cc1`, for which the Drug metabolism result in data set [2] and in data set [3] was “Active” in each case.
As to `CN(C)c1ccc(/N=N/c2ccccc2C(=O)O)cc1`, the Drug metabolism entry in data set [2] and in data set [3] was “Active” in each case.
Take `CN(C)c1ccc(/N=N/c2ccccc2)cc1` [DIMETHYL YELLOW]: the Drug metabolism entry in data set [2] and in data set [3] was “Active” each time.
